NPY-Y1 PAM-ag: potentiates or activates human NPY-Y1 receptor; P25929; NPY-Y1 expressing cells, potentiator/agonist activation; activation, % at 3.6 µM; 0.37% of 220,000 active; AID 1304; in the data active = activation above about 33%, passing the limit was not always enough;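 note: cells stimulated with NPY at EC10 then isoproterenol at EC100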
RAM inhibit: blocks the yeast RAM network | S. cerevisiae dse1pr::URA3 reporter, 5-FOA growth OD615, 2 d; analog-sensitive cbk1-as2 kinase mutant strain | 1.8% of 190,000 active | inhibition, % at 50 µM;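 active = inhibition above a set limit, 3 SD over mean compound inhibition, cut at about 8.4% in these data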;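 note: inhibition rescues growth on 5-FOA so higher OD means more RAM inhibition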
NPY-Y1 antag: NPY-Y1 (human) receptor antagonism; HEK293-CNG Y1 cells, membrane potential fluorescence; NPY at EC95, then isoproterenol; P25929; 1% of 200,000 active; inhibition, % at 3.6 µM;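 active = inhibition above the campaign mean inhibition of all tested compounds plus 3 SD, cut at about 20% in these data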
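Material: HEK293 Y1/CNG channel cell line; also added: NPY (25 nM), isoproterenol (1 µM), Ro 20-1724 (25 µM); doses: one concentration, 3.6 µM, in 0.4% DMSO; schedule: compound incubation 1 h at room temperature, readout 45 min post-stimulation; technique: membrane potential fluorescence; measure: fluorescence ratio normalized to % inhibition between controls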
NPY2 pot ag: human NPY-Y2 potentiation or agonism, primary screen | 0.45% of 220,000 active | cells expressing NPY-Y2, potentiator/agonist read-out | P49146 | activation, % at 3.6 µM; in the data active = activation above about 27%;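 note: cells stimulated with NPY near EC25 plus isoproterenol at EC100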
Target sequence (P49146 whole entry, looked up): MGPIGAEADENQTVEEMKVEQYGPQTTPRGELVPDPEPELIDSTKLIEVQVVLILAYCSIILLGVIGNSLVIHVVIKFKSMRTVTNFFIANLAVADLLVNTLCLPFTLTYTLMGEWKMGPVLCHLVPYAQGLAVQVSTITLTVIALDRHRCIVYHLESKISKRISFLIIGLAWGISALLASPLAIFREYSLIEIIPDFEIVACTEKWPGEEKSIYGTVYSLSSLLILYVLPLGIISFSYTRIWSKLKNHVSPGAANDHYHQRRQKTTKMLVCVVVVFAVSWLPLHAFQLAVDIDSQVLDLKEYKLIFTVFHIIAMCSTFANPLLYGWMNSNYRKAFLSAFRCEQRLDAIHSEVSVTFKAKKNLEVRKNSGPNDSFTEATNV
WT yeast gro inh: growth inhibition of WT yeast, mitochondrial fusion screen; inhibition, % at 10 µM; mitochondrial fusion phenotypic screen, WT strain; 2.1% of 190,000 active; in the data active = inhibition above about 58%; tested in S. cerevisiae
NPY-Y2 antag: antagonists of human neuropeptide Y receptor Y2 | inhibition, % at 2.7 µM | 0.99% of 140,000 active | P49146 | AID 793 | NPY-Y2 expressing cells, antagonist mode; in the data active = inhibition above about 17%
A number is an active result. Only some compounds are listed: those with a hit (about 4.9% of all), similar ones and a draw of the others.

How did CCOC(=O)Cn1c(=O)oc2cc(S(=O)(=O)Nc3cccc(C)c3)ccc21 do in these assays?
NPY-Y1 PAM-ag: 32; RAM inhibit: inactive; NPY-Y1 antag: inactive; NPY2 pot ag: 43; WT yeast gro inh: inactive; NPY-Y2 antag: inactive

What do the screens show for `O=C(CSc1nnc(COc2ccccc2)o1)c1ccccc1`?
NPY-Y1 PAM-ag: inactive; RAM inhibit: inactive; NPY-Y1 antag: inactive; NPY2 pot ag: inactive; WT yeast gro inh: inactive; NPY-Y2 antag: inactive

What do the screens show for `COc1ccccc1N1CCN(C(=O)COc2cc(C)ccc2C)CC1`?
NPY-Y1 PAM-ag: inactive; RAM inhibit: inactive; NPY-Y1 antag: inactive; NPY2 pot ag: inactive; WT yeast gro inh: inactive; NPY-Y2 antag: inactive

Results for Fc1cccc(CCN2C(=S)NC[C@@H]2Cc2ccccc2)c1 ?
NPY-Y1 PAM-ag: inactive; RAM inhibit: inactive; NPY-Y1 antag: inactive; NPY2 pot ag: inactive; WT yeast gro inh: 66

Results for CSc1ccccc1C(=O)Nc1cccc(C)c1 ?
NPY-Y1 PAM-ag: inactive; RAM inhibit: inactive; NPY-Y1 antag: inactive; NPY2 pot ag: inactive; WT yeast gro inh: inactive; NPY-Y2 antag: inactive

What do the screens show for `COCC(C)NC(=O)Cc1ccc(Cl)cc1` (configuration not stated)?
NPY-Y1 PAM-ag: inactive; RAM inhibit: inactive; NPY-Y1 antag: inactive; NPY2 pot ag: inactive; WT yeast gro inh: inactive

What do the screens show for `COc1ccc(NS(=O)(=O)c2cc(C(=O)O)ccc2C)cc1`?
NPY-Y1 PAM-ag: inactive; RAM inhibit: inactive; NPY-Y1 antag: inactive; NPY2 pot ag: inactive; WT yeast gro inh: 59; NPY-Y2 antag: inactive

What do the screens show for `S=c1[nH]nc(COc2ccc(Cl)cc2)n1C1CCCCC1`?
NPY-Y1 PAM-ag: inactive; RAM inhibit: inactive; NPY-Y1 antag: inactive; NPY2 pot ag: inactive; WT yeast gro inh: inactive; NPY-Y2 antag: inactive

What do the screens show for `Cc1c(C(=O)Oc2cccc3ccccc23)cnn1-c1ccccc1`?
NPY-Y1 PAM-ag: inactive; RAM inhibit: 8.6; NPY-Y1 antag: inactive; NPY2 pot ag: inactive; NPY-Y2 antag: 18.1

What do the screens show for `COc1cc(CNn2c(C)n[nH]c2=S)cc(Br)c1OCc1ccc(F)cc1`?
NPY-Y1 PAM-ag: inactive; RAM inhibit: inactive; NPY-Y1 antag: inactive; NPY2 pot ag: inactive; WT yeast gro inh: inactive; NPY-Y2 antag: inactive

What do the screens show for `Cc1nnc(SCc2ccccc2)[nH]c1=O`?
NPY-Y1 PAM-ag: inactive; RAM inhibit: inactive; NPY-Y1 antag: inactive; NPY2 pot ag: inactive; WT yeast gro inh: inactive

Results for C#CCn1cc(/C=N/Nc2nc3ccccc3[nH]2)c2ccccc21 ?
NPY-Y1 PAM-ag: 45; RAM inhibit: inactive; NPY-Y1 antag: inactive; NPY2 pot ag: 49; WT yeast gro inh: inactive; NPY-Y2 antag: inactive

Results for CC(C)N(Cc1nc(-c2ccccc2)no1)C(=O)COc1ccccc1 ?
NPY-Y1 PAM-ag: inactive; RAM inhibit: inactive; NPY-Y1 antag: inactive; NPY2 pot ag: inactive; WT yeast gro inh: inactive; NPY-Y2 antag: inactive

What do the screens show for `Cc1ccsc1C(=O)NCCC(c1ccccc1)c1ccccc1`?
NPY-Y1 PAM-ag: inactive; RAM inhibit: inactive; NPY-Y1 antag: inactive; NPY2 pot ag: inactive; WT yeast gro inh: 67.1; NPY-Y2 antag: inactive

What do the screens show for `CCOC(=O)c1[nH]c2ccc(OC)cc2c1NC(=O)C(C)N1CCC2(CC1)OCCO2` (configuration not stated)?
NPY-Y1 PAM-ag: inactive; RAM inhibit: inactive; NPY-Y1 antag: inactive; NPY2 pot ag: inactive; WT yeast gro inh: 67; NPY-Y2 antag: inactive

What do the screens show for `CCc1ccc(C(O)(c2ccccc2OC)C(CN2CCOCC2)c2ccccc2)cc1` (configuration not stated)?
NPY-Y1 PAM-ag: inactive; RAM inhibit: inactive; NPY-Y1 antag: inactive; NPY2 pot ag: inactive; WT yeast gro inh: 76.9

How did COc1ccc(NC(=S)N2CCCC2c2ccc(OC)c(OC)c2)cc1 (configuration not stated) do in these assays?
NPY-Y1 PAM-ag: inactive; RAM inhibit: 9.9; NPY-Y1 antag: inactive; NPY2 pot ag: inactive; WT yeast gro inh: inactive

Results for CCCn1c(C)cc(=O)c2cc(NC(=O)c3ccccn3)ccc21 ?
NPY-Y1 PAM-ag: inactive; RAM inhibit: inactive; NPY-Y1 antag: inactive; NPY2 pot ag: inactive; NPY-Y2 antag: inactive

Screening results: PubChem, several laboratories
